Measured values reported in ChEMBL document CHEMBL1129987, “Structure-based design of nonpeptidic HIV protease inhibitors: the sulfonamide-substituted cyclooctylpyramones” (J Med Chem, 1997).

Experiments:
[1] = target: Human immunodeficiency virus type 1 protease (Human immunodeficiency virus 1) (UniProt Q72874); test: Percentage inhibition against HIV-1 protease at 1 uM concentration of drug
[2] = target: Human immunodeficiency virus type 1 protease (Human immunodeficiency virus 1) (UniProt Q72874); test: Percentage inhibition against HIV-1 protease at 1.1 uM concentration of drug
[3] = target: Human immunodeficiency virus type 1 protease (Human immunodeficiency virus 1) (UniProt Q72874); test: Percentage inhibition against HIV-1 protease at 10 uM concentration of drug
[4] = (§1) Total plasma clearance value was obtained after intravenous administration of […] mg/kg of drug in male Dawley rats; type: ADME, organism-based; conditions: male, Sprague-Dawley, rat, plasma, 2.8 mg/kg
[5] = Maximum concentration was measured after peroral administration of 5.1 mg/kg of drug in male Dawley rats; type: ADME, organism-based; parameters: dose 5.1 mg/kg, route oral; conditions: Sprague-Dawley, rat, in vivo, po
[6] = Maximum time taken by the drug to reach peak concentration after peroral administration of 5.1 mg/kg of drug in male Dawley rats; type: ADME, organism-based; parameters: dose 5.1 mg/kg, route oral; conditions: Sprague-Dawley, rat, in vivo, po
[7] = Oral bioavailability in rat (Sprague-Dawley) (male) (dose 5.1 mg/kg p.o.); type: ADME, organism-based; conditions: in vivo
[8] = (§2) Apparent volume of distribution was obtained after intravenous administration of 2.8 mg/kg of drug in male Dawley rats; type: ADME, organism-based; parameters: dose 2.8 mg/kg, route intravenous; conditions: male, Sprague-Dawley, rat, in vivo, read-out: Vss
[9] = (§3) Half-life was measured after intravenous administration of […] mg/kg of drug in male Dawley rats; type: ADME, organism-based; conditions: male, Sprague-Dawley, rat, in vivo, 2.8 mg/kg
[10] = tested on: Human immunodeficiency virus 1; test: Antiviral activity in HIV-1 infected H9 cells; type: functional; conditions: Human immunodeficiency virus 1, H9; read-out: ED50 (the source's name)
Outline: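 H9 cells infected with HIV-1 IIIB at MOI about 0.005, spun down (200g, 10 min), resuspended at 8 × 10^5 cells/mL in RPMI Complete and mixed with compound; final DMSO 0.1%, triplicate per concentration. After 5 days at 37 °C in 5% CO2, supernatant p24 antigen was measured by ELISA. ED50 is the drug amount that reduces p24 by 50% versus DMSO drug-free controls.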

[11] = target: Human immunodeficiency virus type 1 protease (Human immunodeficiency virus 1, UniProt Q72874); test: Binding affinity against HIV-1 protease
[12] = Median cell culture toxic dose was evaluated against H9 cell line; type: ADME, cell-based; conditions: human, H9 cells; read-out: CCTD50
[13] = Total plasma clearance value was obtained after intravenous administration of 5.1 mg/kg of drug in male Dawley rats; type: ADME, organism-based; parameters: dose 5.1 mg/kg, route intravenous; conditions: Sprague-Dawley, rat
[14] = Maximum concentration was measured after peroral administration of 5.0 mg/kg of drug in male Dawley rats; type: ADME, organism-based; parameters: dose 5 mg/kg, route oral; conditions: Sprague-Dawley, rat, in vivo, po
[15] = Maximum time taken by the drug to reach peak concentration after peroral administration of 5.0 mg/kg of drug in male Dawley rats; type: ADME, organism-based; parameters: dose 5 mg/kg, route oral; conditions: Sprague-Dawley, rat, in vivo, po
[16] = Oral bioavailability in rat (Sprague-Dawley) (male) (dose 5 mg/kg); type: ADME, organism-based; conditions: in vivo
[17] = Apparent volume of distribution was obtained after intravenous administration of 5.1 mg/kg of drug in male Dawley rats; type: ADME, organism-based; parameters: dose 5.1 mg/kg, route intravenous; conditions: Sprague-Dawley, rat, in vivo, read-out: Vss
[18] = Half-life was measured after intravenous administration of 5.1 mg/kg of drug in male Dawley rats; type: ADME, organism-based; parameters: dose 5.1 mg/kg, route intravenous; conditions: Sprague-Dawley, rat, in vivo
[19] = Total plasma clearance value was obtained after intravenous administration of 2.5 mg/kg of drug in male Dawley rats; type: ADME, organism-based; parameters: dose 2.5 mg/kg, route intravenous; conditions: Sprague-Dawley, rat
[20] = Total plasma clearance value was obtained after intravenous administration of 4.9 mg/kg of drug in male Beagle dogs; type: ADME, organism-based, Canis lupus familiaris; parameters: dose 4.9 mg/kg, route intravenous; conditions: dog
[21] = Maximum time taken by the drug to reach peak concentration after peroral administration of 10 mg/kg of drug male in male Beagle dogs; type: ADME, organism-based, Canis lupus familiaris; parameters: dose 10 mg/kg, route oral; conditions: dog, in vivo, po
Outline: (§4)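 Male beagle dogs received a 10 mg/kg oral dose. tmax is reported as a range. Bioavailability was calculated as %F = (AUCpo/AUCiv) × (doseiv/dosepo) against a separate iv study. Values are mean ± SD, n = 3.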

[22] = Maximum time taken by the drug to reach peak concentration after peroral administration of 5.1 mg/kg of drug male in Dawley rats; type: ADME, organism-based; parameters: dose 5.1 mg/kg, route oral; conditions: Sprague-Dawley, rat, in vivo, po
[23] = Oral bioavailability in dog (Beagle) (male) (dose 10 mg/kg p.o.); type: ADME, organism-based, Canis lupus familiaris; conditions: in vivo; outline: as §4
[24] = Apparent volume of distribution was obtained after intravenous administration of 4.9 mg/kg of drug in male Beagle dogs; type: ADME, organism-based, Canis lupus familiaris; parameters: dose 4.9 mg/kg, route intravenous; conditions: dog, in vivo, read-out: Vss
[25] = Half-life was measured after intravenous administration of 4.9 mg/kg of drug in male Beagle dogs; type: ADME, organism-based, Canis lupus familiaris; parameters: dose 4.9 mg/kg, route intravenous; conditions: dog, in vivo
[26] = Half-life was measured after intravenous administration of 2.5 mg/kg of drug in male Dawley rats; type: ADME, organism-based; parameters: dose 2.5 mg/kg, route intravenous; conditions: Sprague-Dawley, rat, in vivo
[27] = target: Human immunodeficiency virus type 1 protease (Human immunodeficiency virus 1) (UniProt Q72874); test: Percentage inhibition against HIV-1 protease at 3 uM concentration of drug
Rattus norvegicus [28] = test: as §1; type: ADME, organism-based; conditions: in vivo, 2.8 mg/kg
[29] = Maximum concentration was measured after peroral administration of 5.2 mg/kg of drug in male Dawley rats; type: ADME, organism-based; parameters: dose 5.2 mg/kg, route oral; conditions: Sprague-Dawley, rat, in vivo, po
[30] = Maximum time taken by the drug to reach peak concentration after peroral administration of 5.2 mg/kg of drug in male Dawley rats; type: ADME, organism-based; parameters: dose 5.2 mg/kg, route oral; conditions: Sprague-Dawley, rat, in vivo, po
[31] = Oral bioavailability in rat (Sprague-Dawley) (male) (dose 5.2 mg/kg p.o.); type: ADME, organism-based; conditions: in vivo
Rattus norvegicus [32] = test: as §2; type: ADME, organism-based; parameters: dose 2.8 mg/kg, route intravenous; conditions: in vivo
Rattus norvegicus [33] = test: as §3; type: ADME, organism-based; conditions: in vivo, 2.8 mg/kg
[34] = Total plasma clearance value was obtained after intravenous administration of 1.8 mg/kg of drug in male Beagle dogs; type: ADME, organism-based, Canis lupus familiaris; parameters: dose 1.8 mg/kg, route intravenous; conditions: dog
[35] = Total plasma clearance value was obtained after intravenous administration of 2.7 mg/kg of drug in male Dawley rats; type: ADME, organism-based; parameters: dose 2.7 mg/kg, route intravenous; conditions: Sprague-Dawley, rat
[36] = Maximum concentration was measured after peroral administration of 10 mg/kg of drug in male Beagle dogs; type: ADME, organism-based, Canis lupus familiaris; parameters: dose 10 mg/kg, route oral; conditions: dog, in vivo, po; outline: as §4
[37] = Maximum time taken by the drug to reach peak concentration after peroral administration of 5.2 mg/kg of drug male in Dawley rats; type: ADME, organism-based; parameters: dose 5.2 mg/kg, route oral; conditions: Sprague-Dawley, rat, in vivo, po
[38] = Apparent volume of distribution was obtained after intravenous administration of 1.8 mg/kg of drug in male Beagle dogs; type: ADME, organism-based, Canis lupus familiaris; parameters: dose 1.8 mg/kg, route intravenous; conditions: dog, in vivo, read-out: Vss
[39] = Apparent volume of distribution was obtained after intravenous administration of 2.7 mg/kg of drug in male Dawley rats; type: ADME, organism-based; parameters: dose 2.7 mg/kg, route intravenous; conditions: Sprague-Dawley, rat, in vivo, read-out: Vss
[40] = Half-life was measured after intravenous administration of 1.8 mg/kg of drug in male Beagle dogs; type: ADME, organism-based, Canis lupus familiaris; parameters: dose 1.8 mg/kg, route intravenous; conditions: dog, in vivo
[41] = Half-life was measured after intravenous administration of 2.7 mg/kg of drug in male Dawley rats; type: ADME, organism-based; parameters: dose 2.7 mg/kg, route intravenous; conditions: Sprague-Dawley, rat, in vivo
[42] = Total plasma clearance value was obtained after intravenous administration of 2.6 mg/kg of drug in male Dawley rats; type: ADME, organism-based; parameters: dose 2.6 mg/kg, route intravenous; conditions: Sprague-Dawley, rat
[43] = Apparent volume of distribution was obtained after intravenous administration of 2.6 mg/kg of drug in male Dawley rats; type: ADME, organism-based; parameters: dose 2.6 mg/kg, route intravenous; conditions: Sprague-Dawley, rat, in vivo, read-out: Vss
[44] = Half-life was measured after intravenous administration of 2.6 mg/kg of drug in male Dawley rats; type: ADME, organism-based; parameters: dose 2.6 mg/kg, route intravenous; conditions: Sprague-Dawley, rat, in vivo
[45] = Apparent volume of distribution was obtained after intravenous administration of 2.5 mg/kg of drug in male Dawley rats; type: ADME, organism-based; parameters: dose 2.5 mg/kg, route intravenous; conditions: Sprague-Dawley, rat, in vivo, read-out: Vss

O=c1c2c(oc(O)c1C(c1cccc(N(S(=O)(=O)c3ccccc3)S(=O)(=O)c3ccccc3)c1)C1CC1)CCCCCC2 (stereo not given)
inhibition [1]: 10%

O=c1c2c(oc(O)c1C(c1cccc(N(Cc3ccccc3)S(=O)(=O)c3ccccc3)c1)C1CC1)CCCCCC2 (stereo not given)
inhibition [2]: < 10%
inhibition [3]: < 10%

O=c1c2c(oc(O)c1[C@H](c1cccc(NS(=O)(=O)c3ccc(F)cc3)c1)C1CC1)CCCCCC2
clearance [4]: 1.92 mL/min/kg
Cmax [5]: 10 µM
Tmax [6]: 15 min
bioavailability [7]: 58%
Vd [8]: 0.13 L/kg
half-life [9]: 132 min
EC50 [10]: 800 nM
Ki [11]: 1.4 nM
CC50 [12]: > 30000 nM

N#Cc1ccc(S(=O)(=O)Nc2cccc([C@@H](c3c(O)oc4c(c3=O)CCCCCC4)C3CC3)c2)cc1
clearance [13]: 0.817 mL/min/kg
Cmax [14]: 19 µM
Tmax [15]: 30 min
bioavailability [16]: 42%
Vd [17]: 0.12 L/kg
half-life [18]: 372 min
EC50 [10]: 1200 nM
CC50 [12]: > 30000 nM

N#Cc1ccc(S(=O)(=O)Nc2cccc(C(c3c(O)c4c(oc3=O)CCCCCC4)C3CC3)c2)cc1 (stereo not given)
clearance [19]: 1.25 mL/min/kg
clearance [20]: 0.733 mL/min/kg
Cmax [5]: 24 µM
Tmax [21]: 30 min
Tmax [22]: 15 min
bioavailability [23]: 77%
bioavailability [7]: 42%
Vd [24]: 0.085 L/kg
half-life [25]: 378 min
EC50 [10]: 1300 nM
half-life [26]: 180 min
CC50 [12]: 90000 nM

O=c1c2c(oc(O)c1C(c1cccc(N(CCc3ccccc3)S(=O)(=O)c3ccccc3)c1)C1CC1)CCCCCC2 (stereo not given)
inhibition [2]: < 10%
inhibition [27]: < 10%

O=c1c2c(oc(O)c1[C@@H](c1cccc(NS(=O)(=O)c3ccc(F)cc3)c1)C1CC1)CCCCCC2
CL (Rattus norvegicus [28]): 0.067 mL/min/kg
Cmax [29]: 24 µM
Tmax [30]: 15 min
bioavailability [31]: 53%
Vss (Rattus norvegicus [32]): 0.15 L/kg
T1/2 (Rattus norvegicus [33]): 360 min
EC50 [10]: > 10000 nM
Ki [11]: 2.1 nM
CC50 [12]: > 30000 nM

O=c1c2c(oc(O)c1C(c1cccc(NS(=O)(=O)c3ccc(F)cc3)c1)C1CC1)CCCCCC2 (stereo not given)
clearance [34]: 3.17 mL/min/kg
clearance [35]: 0.717 mL/min/kg
Cmax [36]: 61 µM
Cmax [29]: 31 µM
Tmax [21]: 30 min
Tmax [37]: 15 min
bioavailability [23]: 107%
bioavailability [31]: 50%
Vd [38]: 0.08 L/kg
Vd [39]: 0.16 L/kg
half-life [40]: 34.2 min
half-life [41]: 372 min
EC50 [10]: 2000 nM
Ki [11]: 3.1 nM
CC50 [12]: 68000 nM

N#Cc1ccc(S(=O)(=O)Nc2cccc([C@H](c3c(O)oc4c(c3=O)CCCCCC4)C3CC3)c2)cc1
clearance [42]: 0.933 mL/min/kg
Cmax [14]: 13 µM
Tmax [15]: 15 min
bioavailability [16]: 31%
Vd [43]: 0.15 L/kg
half-life [44]: 450 min
EC50 [10]: 8300 nM
CC50 [12]: > 30000 nM

O=c1c2c(oc(O)c1[C@H](c1cccc(NS(=O)(=O)c3cccc4cccnc34)c1)C1CC1)CCCCCC2
clearance [19]: 2.83 mL/min/kg
Cmax [14]: 6.2 µM
Tmax [15]: 15 min
bioavailability [16]: 34%
Vd [45]: 0.15 L/kg
EC50 [10]: 1300 nM
Ki [11]: 0.4 nM
half-life [26]: 108 min
CC50 [12]: > 30000 nM
